# The source made the active and inactive calls. The calls are words filed in the database; no cut-off is given here.
# System: Plasma
# Assay: Inhibition of collagen-induced platelet aggregation in human plasma at 300 uM relative to control
# Details: not given
row,Compound,inhibition at 300 µM [%]
1,O=C(CCCCCO[N+](=O)[O-])Oc1ccccc1C(=O)O,27
2,CC(C)(CO[N+](=O)[O-])C(=O)Oc1ccccc1C(=O)O,26
3,O=C(CCC(CO[N+](=O)[O-])O[N+](=O)[O-])Oc1ccccc1C(=O)O (stereo not given),15
4,O=C(CCCC(CO[N+](=O)[O-])O[N+](=O)[O-])Oc1ccccc1C(=O)O (stereo not given),6.7

# System: not listed separately
# Assay: Lipophilicity, log P of the compound
# Type: physicochemical
# Details: octanol/water
row,Compound,logP
1,O=C(CCCCO[N+](=O)[O-])Oc1ccccc1C(=O)O,1.6
2,O=C(CCO[N+](=O)[O-])Oc1ccccc1C(=O)O,1.6
3,CC(=O)Oc1ccccc1C(=O)O [ASPIRIN],1.14
4,O=C(CCCCCO[N+](=O)[O-])Oc1ccccc1C(=O)O,1.6
5,CC(C)(CO[N+](=O)[O-])C(=O)Oc1ccccc1C(=O)O,1.6
6,CC(C)(CCC(CO[N+](=O)[O-])O[N+](=O)[O-])C(=O)Oc1ccccc1C(=O)O (stereo not given),1.6
7,O=C(CC(CO[N+](=O)[O-])O[N+](=O)[O-])Oc1ccccc1C(=O)O (stereo not given),1.6
8,O=C(CCC(CO[N+](=O)[O-])O[N+](=O)[O-])Oc1ccccc1C(=O)O (stereo not given),1.6
9,O=C(CCCC(CO[N+](=O)[O-])O[N+](=O)[O-])Oc1ccccc1C(=O)O (stereo not given),1.6
10,O=C(CCCCC(CO[N+](=O)[O-])O[N+](=O)[O-])Oc1ccccc1C(=O)O (stereo not given),1.6
11,O=C(CCCCCCO[N+](=O)[O-])Oc1ccccc1C(=O)O,1.6
12,O=C(CCCO[N+](=O)[O-])Oc1ccccc1C(=O)O,1.6

# System: not listed separately
# Assay: Dissociation constant, pKa of the compound
# Type: physicochemical
# Details: not given
row,Compound,pKa
1,O=C(CCCCO[N+](=O)[O-])Oc1ccccc1C(=O)O,3.69
2,O=C(CCO[N+](=O)[O-])Oc1ccccc1C(=O)O,3.69
3,O=C(CCCCCO[N+](=O)[O-])Oc1ccccc1C(=O)O,3.69
4,CC(C)(CO[N+](=O)[O-])C(=O)Oc1ccccc1C(=O)O,3.69
5,CC(C)(CCC(CO[N+](=O)[O-])O[N+](=O)[O-])C(=O)Oc1ccccc1C(=O)O (stereo not given),3.69
6,O=C(CC(CO[N+](=O)[O-])O[N+](=O)[O-])Oc1ccccc1C(=O)O (stereo not given),3.69
7,O=C(CCC(CO[N+](=O)[O-])O[N+](=O)[O-])Oc1ccccc1C(=O)O (stereo not given),3.69
8,O=C(CCCC(CO[N+](=O)[O-])O[N+](=O)[O-])Oc1ccccc1C(=O)O (stereo not given),3.69
9,O=C(CCCCC(CO[N+](=O)[O-])O[N+](=O)[O-])Oc1ccccc1C(=O)O (stereo not given),3.69
10,O=C(CCCCCCO[N+](=O)[O-])Oc1ccccc1C(=O)O,3.69
11,O=C(CCCO[N+](=O)[O-])Oc1ccccc1C(=O)O,3.69

# System: Aorta
# Assay: Vasodilation activity in Wistar rat aorta assessed as relaxation of phenylephrine-induced smooth muscle contraction
# Details: not given
row,Compound,EC50 [µM]
1,O=C(CCCCO[N+](=O)[O-])Oc1ccccc1C(=O)O,21
2,O=C(CCO[N+](=O)[O-])Oc1ccccc1C(=O)O,37
3,O=C(CCCCCO[N+](=O)[O-])Oc1ccccc1C(=O)O,14
4,CC(C)(CO[N+](=O)[O-])C(=O)Oc1ccccc1C(=O)O,6.2
5,CC(C)(CCC(CO[N+](=O)[O-])O[N+](=O)[O-])C(=O)Oc1ccccc1C(=O)O (stereo not given),5.3
6,O=C(CC(CO[N+](=O)[O-])O[N+](=O)[O-])Oc1ccccc1C(=O)O (stereo not given),9.2
7,O=C(CCC(CO[N+](=O)[O-])O[N+](=O)[O-])Oc1ccccc1C(=O)O (stereo not given),8.2
8,O=C(CCCC(CO[N+](=O)[O-])O[N+](=O)[O-])Oc1ccccc1C(=O)O (stereo not given),5.8
9,O=C(CCCCC(CO[N+](=O)[O-])O[N+](=O)[O-])Oc1ccccc1C(=O)O (stereo not given),3.1
10,O=C(CCCCCCO[N+](=O)[O-])Oc1ccccc1C(=O)O,8.1
11,O=C(CCCO[N+](=O)[O-])Oc1ccccc1C(=O)O,23

# System: Plasma
# Assay: Inhibition of collagen-induced platelet aggregation in human plasma in presence of 1H-[1,2,4]oxadiazolo[4,3-a]quinoxalin-1-one
# Details: not given
row,Compound,IC50 [µM]
1,O=C(CCCCO[N+](=O)[O-])Oc1ccccc1C(=O)O,91
2,O=C(CCO[N+](=O)[O-])Oc1ccccc1C(=O)O,186
3,O=C(CC(CO[N+](=O)[O-])O[N+](=O)[O-])Oc1ccccc1C(=O)O (stereo not given),119
4,O=C(CCCO[N+](=O)[O-])Oc1ccccc1C(=O)O,24

# System: not listed separately
# Assay: Chemical stability in aqueous buffer at pH 7.4 after 3 hrs
# Type: physicochemical
# Details: read-out: Stability
# In short: (§1)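 10 mM acetonitrile stock added to 0.1 M HCl (pH 1) or 50 mM phosphate buffer pH 7.4 preheated to 37 °C; final compound 250 μM. Held at 37 ± 0.5 °C, aliquots taken at intervals and analysed by RP-HPLC. Value is % compound remaining unchanged at 3 h.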
row,Compound,remaining at 3 h [%]
1,O=C(CCCCO[N+](=O)[O-])Oc1ccccc1C(=O)O,> 95
2,O=C(O)c1ccccc1O [SALICYLIC ACID],> 90
3,O=C(CCO[N+](=O)[O-])Oc1ccccc1C(=O)O,55
4,CC(=O)Oc1ccccc1C(=O)O [ASPIRIN],> 90
5,O=C(CCCCCO[N+](=O)[O-])Oc1ccccc1C(=O)O,> 95
6,CC(C)(CO[N+](=O)[O-])C(=O)Oc1ccccc1C(=O)O,> 95
7,CC(C)(CCC(CO[N+](=O)[O-])O[N+](=O)[O-])C(=O)Oc1ccccc1C(=O)O (stereo not given),> 95
8,O=C(CC(CO[N+](=O)[O-])O[N+](=O)[O-])Oc1ccccc1C(=O)O (stereo not given),20
9,O=C(CCC(CO[N+](=O)[O-])O[N+](=O)[O-])Oc1ccccc1C(=O)O (stereo not given),> 95
10,O=C(CCCC(CO[N+](=O)[O-])O[N+](=O)[O-])Oc1ccccc1C(=O)O (stereo not given),> 95
11,O=C(CCCCC(CO[N+](=O)[O-])O[N+](=O)[O-])Oc1ccccc1C(=O)O (stereo not given),> 95
12,O=C(CCCCCCO[N+](=O)[O-])Oc1ccccc1C(=O)O,> 95
13,O=C(CCCO[N+](=O)[O-])Oc1ccccc1C(=O)O,> 95

# System: not listed separately
# Assay: Chemical stability in aqueous buffer at pH 1 after 3 hrs
# Type: physicochemical
# Details: read-out: Stability
# In short: as §1
row,Compound,remaining at 3 h [%]
1,O=C(CCCCO[N+](=O)[O-])Oc1ccccc1C(=O)O,> 97
2,O=C(O)c1ccccc1O [SALICYLIC ACID],85
3,O=C(CCO[N+](=O)[O-])Oc1ccccc1C(=O)O,> 90
4,CC(=O)Oc1ccccc1C(=O)O [ASPIRIN],> 90
5,O=C(CCCCCO[N+](=O)[O-])Oc1ccccc1C(=O)O,> 97
6,CC(C)(CO[N+](=O)[O-])C(=O)Oc1ccccc1C(=O)O,> 97
7,CC(C)(CCC(CO[N+](=O)[O-])O[N+](=O)[O-])C(=O)Oc1ccccc1C(=O)O (stereo not given),> 97
8,O=C(CC(CO[N+](=O)[O-])O[N+](=O)[O-])Oc1ccccc1C(=O)O (stereo not given),> 85
9,O=C(CCC(CO[N+](=O)[O-])O[N+](=O)[O-])Oc1ccccc1C(=O)O (stereo not given),> 85
10,O=C(CCCC(CO[N+](=O)[O-])O[N+](=O)[O-])Oc1ccccc1C(=O)O (stereo not given),> 85
11,O=C(CCCCC(CO[N+](=O)[O-])O[N+](=O)[O-])Oc1ccccc1C(=O)O (stereo not given),> 85
12,O=C(CCCCCCO[N+](=O)[O-])Oc1ccccc1C(=O)O,> 97
13,O=C(CCCO[N+](=O)[O-])Oc1ccccc1C(=O)O,> 97

# System: Rattus norvegicus
# Assay: Toxicity in Wistar rat assessed as lesion index at 120 mg/kg, intragastrically after 3 hrs
# Type: organism-based
# Parameters: dose 120 mg/kg, route intragastric
# Details: in vivo, po
# In short: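 Male Wistar rats, 180-200 g, fasted 24 h with water available. […] Killed after 3 h; stomachs opened along the lesser curvature and glandular mucosa examined under stereomicroscope. Each haemorrhagic lesion rated by greatest length (<1 mm = 1; 1-2 mm = 2; >2 mm = length), then summed as lesion index; mean ± SEM.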
row,Compound,Activity [%]
1,CC(=O)Oc1ccccc1C(=O)O [ASPIRIN],53.5

# System: not listed separately
# Assay: Stability in human serum assessed as half life
# Type: ADME, cell-free
# Details: not given
# In short: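 Compound from 10 mM acetonitrile stock added to human serum at 37 °C (final 250 μM), incubated at 37 ± 0.5 °C. Aliquots deproteinised with acetonitrile containing 0.1% TFA, sonicated, vortexed, centrifuged 10 min at 2150 g, filtered, then RP-HPLC for parent compound and salicylic acid. First-order hydrolysis; t1/2 in h ± SD.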
row,Compound,half-life [h]
1,O=C(CCCCO[N+](=O)[O-])Oc1ccccc1C(=O)O,0.76
2,O=C(CCO[N+](=O)[O-])Oc1ccccc1C(=O)O,0.26
3,CC(=O)Oc1ccccc1C(=O)O [ASPIRIN],1.06
4,O=C(CCCCCO[N+](=O)[O-])Oc1ccccc1C(=O)O,2.03
5,CC(C)(CO[N+](=O)[O-])C(=O)Oc1ccccc1C(=O)O,9.03
6,CC(C)(CCC(CO[N+](=O)[O-])O[N+](=O)[O-])C(=O)Oc1ccccc1C(=O)O (stereo not given),15.2
7,O=C(CC(CO[N+](=O)[O-])O[N+](=O)[O-])Oc1ccccc1C(=O)O (stereo not given),0.28
8,O=C(CCC(CO[N+](=O)[O-])O[N+](=O)[O-])Oc1ccccc1C(=O)O (stereo not given),4.09
9,O=C(CCCC(CO[N+](=O)[O-])O[N+](=O)[O-])Oc1ccccc1C(=O)O (stereo not given),4.87
10,O=C(CCCCC(CO[N+](=O)[O-])O[N+](=O)[O-])Oc1ccccc1C(=O)O (stereo not given),6.25
11,O=C(CCCCCCO[N+](=O)[O-])Oc1ccccc1C(=O)O,1.19
12,O=C(CCCO[N+](=O)[O-])Oc1ccccc1C(=O)O,0.47

# System: Plasma
# Assay: Inhibition of collagen-induced platelet aggregation in human plasma in presence of 1H-[1,2,4]oxadiazolo[4,3-a]quinoxalin-1-one
# Type: functional, cell-free
# Details: not given
# In short: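 Human PRP prepared by centrifuging citrated blood at 200 g for 20 min. Compounds (vehicle 0.5% DMSO) preincubated 10 min before collagen at 0.8-1.5 μg/mL (submaximal). Light-transmission aggregometry, stirring 1000 rpm, 37 °C, 10 min. sGC inhibitor ODQ at 50 μM. Inhibition relative to control; IC50 by non-linear regression, otherwise % inhibition at 300 μM; ≥5 experiments.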
row,Compound,Activity
1,CC(C)(CCC(CO[N+](=O)[O-])O[N+](=O)[O-])C(=O)Oc1ccccc1C(=O)O (stereo not given),inactive
2,O=C(CCCCC(CO[N+](=O)[O-])O[N+](=O)[O-])Oc1ccccc1C(=O)O (stereo not given),inactive
3,O=C(CCCCCCO[N+](=O)[O-])Oc1ccccc1C(=O)O,inactive

# System: Rattus norvegicus
# Assay: Antiinflammatory activity against carrageenan-induced paw edema in Wistar rat at 120 mg/kg, intragastrically after 3 hrs
# Type: functional
# Details: route intragastric
# In short: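 Conscious rats, edema raised by intraplantar 0.1 ml of 1% carrageenan (in 1% CMC) into right hindpaw. […] Paw volume by water plethysmometer before and 3 h after carrageenan. Inhibition expressed relative to vehicle edema taken as 100. Groups of 6-8 animals; mean ± SEM.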
row,Compound,Activity [%]
1,CC(=O)Oc1ccccc1C(=O)O [ASPIRIN],47

# — ChEMBL document CHEMBL1142275, “Searching for new NO-donor aspirin-like molecules: a new class of nitrooxy-acyl derivatives of salicylic acid” (J Med Chem, 2008)
